Results taken from article PMC9314948 (Diabetes, Obesity & Metabolism, 2022).
Values joined by “and” are separate entries in the source; they are usually repeats but may differ in a detail not shown here. Equal values may be shown once.

What was measured:
[1] = system: obese women; assay: Study A: adverse events; assay type: in vivo, human; details: across Study A and Study B, subjects receiving bremelanotide
In short: (§1)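 Treatment-emergent AEs, including SAEs, are recorded throughout both inpatient placebo-controlled, double-blind SC trials in premenopausal obese women, alongside vital signs, ECG, clinical laboratory tests and physical examination. The safety population is all randomized subjects given ≥1 dose.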

[2] = system: murine model; details: ref Palatin Technologies, Inc. data on file; cited from earlier work
[3] = system: obese women; assay: Study A: blood pressure; assay type: in vivo, human; details: over the course of the study, also seen with placebo
In short: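 Study A, three-times-daily SC dosing for 15 days. Blood pressure is taken at screening, on the 2 days before dosing, on the day after dosing, and 15 min predose and 1 h postdose at each dose on days 1-15, with subjects seated ≥5 min. Continuation requires systolic <155 and diastolic <95 mmHg. Post- vs predose changes are summarized descriptively by visit and treatment.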

[4] = Study A: accumulation of plasma bremelanotide concentration; assay type: in vivo, human; details: plasma 1 h after first dose of the day, SC 3 times daily
In short: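 Day 1 doses are 1.25 mg then 1.0 mg twice; later days are 2.5 mg then 2.0 mg twice. Plasma is sampled 1 h after the first daily dose on days 2, 8 and 15. Day 8/day 2 and day 15/day 2 ratios are computed, with accumulation defined as mean ratio 95% CI >1.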

[5] = system: rat model; details: ref Palatin Technologies, Inc. data on file; cited from earlier work
[6] = system: obese women; assay: Study B: caloric intake and body weight; assay type: in vivo, human
In short: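 Double-blind crossover in inpatient obese women with six randomized sequences of three 4-day regimens separated by 5-day washouts: placebo/placebo, 2.5/2.0 mg, or 2.5 mg/placebo, given SC 1 h before breakfast and lunch. Meals are weighed before and after eating, and snacks are allowed 18:00-midnight. Subjects are weighed each morning before breakfast in underwear or scrubs. ITT analysis uses MMRM for intake and ANCOVA for weight change, with two-sided p.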

[7] = system: obese women; assay: Study B: blood pressure withdrawal criteria; assay type: in vivo, human; details: 2.5 mg/2.0 mg dosing regimen
In short: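 Crossover regimen of 2.5 mg SC 1 h before breakfast and 2.0 mg 1 h before lunch over a 4-day period. Blood pressure is measured daily pre- and postdose after ≥5 min seated. Subjects are withdrawn unless systolic <155 mmHg and diastolic <95 mmHg at all assessments.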

[8] = system: obese women; assay: Study A: body weight, caloric intake and waist circumference; assay type: in vivo, human; details: not significant vs placebo (1.24%)
[9] = Study B: pharmacokinetics of SC bremelanotide; assay type: in vivo, human; details: mean ± SD; for Cavg (D1) / Cmax (D1) / Cavg / RACC3.5 (ratio of day 4/day 1 concentrations 3.5 h postdose) / Tmax / Cmax: Study B; for Cmax (D1) / AUC(0-t) / Cmax: plasma; for Cavg: full dosing interval; for AUC(0-t): AUC0−3.5, Study B
In short: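 A further sample is taken on day 4 at 3.5 h postdose. Plasma levels are measured by HPLC-MS/MS and analysed non-compartmentally. RACC3.5 is the day 4/day 1 ratio at 3.5 h postdose.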

[10] = system: obese women; assay: Study B: adverse events; assay type: in vivo, human
In short: as §1

[11] = once-daily (2.5 mg/0 mg) SC, dose 1, n = 17-22
[12] = once-daily (2.5 mg/0 mg) SC, n = 17-22
[13] = twice-daily (2.5 mg/2.0 mg) SC, dose 1, n = 19-20
[14] = twice-daily (2.5 mg/2.0 mg) SC, n = 19-20
[15] = human, in vivo, sc, once-daily (2.5 mg/0 mg) SC, n = 17-22
[16] = human, in vivo, sc, twice-daily (2.5 mg/2.0 mg) SC, n = 19-20
[17] = once-daily (2.5 mg/0 mg) SC, 4-day period, n = 22
[18] = twice-daily (2.5 mg/2.0 mg) SC, 4-day period, n = 20

CCCC[C@H](NC(C)=O)C(=O)N[C@H]1CC(=O)NCCCC[C@@H](C(=O)O)NC(=O)[C@H](Cc2c[nH]c3ccccc23)NC(=O)[C@H](CCCNC(=N)N)NC(=O)[C@@H](Cc2ccccc2)NC(=O)[C@H](Cc2c[nH]cn2)NC1=O [bremelanotide]
Subjects experiencing nausea [1]: 18% to 30
Body weight [2]: reduced
Food intake [2]: reduced
Decrease from baseline in mean systolic blood pressure [3]: < 10%
Mean ratio of day 8/day 2 bremelanotide concentrations [4]: 1.0
Mean ratio of day 15/day 2 bremelanotide concentrations [4]: 1.1
Body weight [5]: reduced
Food intake [5]: reduced
Daily caloric intake versus placebo ([6]; once or twice daily, all four treatment days, p < 0.001): significantly lower
Weight loss after 4 days versus placebo ([6]; once-daily (2.5 mg/0 mg) SC, p = .0805): numerically greater than weight loss observed in placebo‐treated subjects, but the difference did not reach statistical significance
Mean weight loss from baseline after 4 days ([6]; twice-daily (2.5 mg/2.0 mg) SC, ITT, placebo 0.9 kg, p < .001): 1.7 kg
Subjects withdrawn while receiving the regimen [7]: No subjects
Mean decrease in waist circumference from baseline to day 16 [8]: 1.63%
Cavg (D1) [9, 11]: 51.6 ± 10.1 ng/mL
Cmax (D1) [9, 11]: 75.1 ± 16.1 ng/mL
Cavg [9, 12]: 25.2 ± 4.7 ng/mL
RACC3.5 (ratio of day 4/day 1 concentrations 3.5 h postdose) [9, 12]: 1.0 ± 0.3
Tmax [9, 12]: 1.0 ± 0.3 h
Cavg (D1) [9, 13]: 50.2 ± 9.4 ng/mL
Cmax (D1) [9, 13]: 75.2 ± 16.3 ng/mL
Cavg [9, 14]: 41.7 ± 9.3 ng/mL
RACC3.5 (ratio of day 4/day 1 concentrations 3.5 h postdose) [9, 14]: 1.0 and 1.0 ± 0.1
AUC(0-t) [9, 15]: 181 ± 35.4 ng·h/mL
AUC(0-t) [9, 16]: 176 ± 32.6 ng·h/mL
Cmax [9, 15]: 75.1 ± 16.1 ng/mL
Cmax [9, 16]: 83.8 ± 15.6 ng/mL
Tmax ([9]; human, in vivo, sc, t max (D1), once-daily (2.5 mg/0 mg) SC, dose 1, n = 17-22): 1 ± 0.3 h
Tmax ([9]; human, in vivo, sc, t max (D1), twice-daily (2.5 mg/2.0 mg) SC, dose 1, n = 19-20): 0.9 ± 0.4 h
Tmax ([9]; human, in vivo, sc, t max, twice-daily (2.5 mg/2.0 mg) SC, n = 19-20): 3.3 ± 2 h
AE leading to treatment discontinuation: Nausea [10, 17]: 1 (4.5) n (%)
AE leading to treatment discontinuation: Vomiting [10, 17]: 1 (4.5) n (%)
AE: Decreased appetite [10, 17]: 2 (9.1) n (%)
AE: Ephelides [10, 17]: 0 n (%)
AE: Feeling hot [10, 17]: 2 (9.1) n (%)
AE: Flatulence [10, 17]: 1 (4.5) n (%)
AE: Flushing [10, 17]: 4 (18.2) n (%)
AE: Headache [10, 17]: 2 (9.1) n (%)
AE: Injection site erythema [10, 17]: 9 (40.9) n (%)
AE: Injection site pain [10, 17]: 7 (31.8) n (%)
AE: Injection site pruritus [10, 17]: 2 (9.1) n (%)
AE: Injection site reaction [10, 17]: 16 (72.7) n (%)
AE: Injection site swelling [10, 17]: 2 (9.1) n (%)
AE: Libido increased [10, 17]: 3 (13.6) n (%)
AE: Nausea [10, 17]: 4 (18.2) n (%)
AE: Pigmentation disorder [10, 17]: 6 (27.3) n (%)
AE: Procedural dizziness [10, 17]: 2 (9.1) n (%)
AE: Skin hyperpigmentation [10, 17]: 0 n (%)
AE: Vessel puncture site haemorrhage [10, 17]: 0 n (%)
Subjects experiencing an AE leading to treatment discontinuation [10, 17]: 2 (9.1) n (%)
Subjects experiencing ≥1 AE [10, 17]: 21 (95.5) n (%)
Subjects experiencing ≥1 AE: Mild [10, 17]: 21 (95.5) n (%)
Subjects experiencing ≥1 AE: Moderate [10, 17]: 4 (18.2) n (%)
Subjects experiencing ≥1 AE: Severe [10, 17]: 0 n (%)
Subjects experiencing ≥1 treatment‐related AE [10, 17]: 21 (95.5) n (%)
Treatment‐related AE: Decreased appetite [10, 17]: 2 (9.1) n (%)
Treatment‐related AE: Ephelides [10, 17]: 0 n (%)
Treatment‐related AE: Feeling hot [10, 17]: 2 (9.1) n (%)
Treatment‐related AE: Flatulence [10, 17]: 1 (4.5) n (%)
Treatment‐related AE: Flushing [10, 17]: 4 (18.2) n (%)
Treatment‐related AE: Headache [10, 17]: 2 (9.1) n (%)
Treatment‐related AE: Injection site erythema [10, 17]: 9 (40.9) n (%)
Treatment‐related AE: Injection site pain [10, 17]: 7 (31.8) n (%)
Treatment‐related AE: Injection site pruritus [10, 17]: 2 (9.1) n (%)
Treatment‐related AE: Injection site reaction [10, 17]: 16 (72.7) n (%)
Treatment‐related AE: Injection site swelling [10, 17]: 2 (9.1) n (%)
Treatment‐related AE: Libido increased [10, 17]: 3 (13.6) n (%)
Treatment‐related AE: Nausea [10, 17]: 4 (18.2) n (%)
Treatment‐related AE: Pigmentation disorder [10, 17]: 6 (27.3) n (%)
Treatment‐related AE: Skin hyperpigmentation [10, 17]: 0 n (%)
Number of SAEs reported (in a single subject) ([10]; once-daily bremelanotide, nausea, vomiting, hypersensitivity, dizziness, headache): Five
AE leading to treatment discontinuation: Vomiting [10, 18]: 1 (5.0) n (%)
AE: Decreased appetite [10, 18]: 0 n (%)
AE: Ephelides [10, 18]: 2 (10.0) n (%)
AE: Feeling hot [10, 18]: 0 n (%)
AE: Flatulence [10, 18]: 3 (15.0) n (%)
AE: Flushing [10, 18]: 3 (15.0) n (%)
AE: Headache [10, 18]: 4 (20.0) n (%)
AE: Injection site erythema [10, 18]: 5 (25.0) n (%)
AE: Injection site pain [10, 18]: 8 (40.0) n (%)
AE: Injection site pruritus [10, 18]: 3 (15.0) n (%)
AE: Injection site reaction [10, 18]: 20 (100) n (%)
AE: Injection site swelling [10, 18]: 2 (10.0) n (%)
AE: Libido increased [10, 18]: 2 (10.0) n (%)
AE: Nausea [10, 18]: 4 (20.0) n (%)
AE: Pigmentation disorder [10, 18]: 2 (10.0) n (%)
AE: Procedural dizziness [10, 18]: 0 n (%)
AE: Skin hyperpigmentation [10, 18]: 3 (15.0) n (%)
AE: Vessel puncture site haemorrhage [10, 18]: 2 (10.0) n (%)
Subjects experiencing an AE leading to treatment discontinuation [10, 18]: 1 (5.0) n (%)
Subjects experiencing ≥1 AE [10, 18]: 20 (100) n (%)
Subjects experiencing ≥1 AE: Mild [10, 18]: 20 (100) n (%)
Subjects experiencing ≥1 AE: Moderate [10, 18]: 1 (5.0) n (%)
Subjects experiencing ≥1 AE: Severe [10, 18]: 0 n (%)
Subjects experiencing ≥1 SAE [10, 18]: 0
Subjects experiencing ≥1 treatment‐related AE [10, 18]: 20 (100) n (%)
Treatment‐related AE: Decreased appetite [10, 18]: 0 n (%)
Treatment‐related AE: Ephelides [10, 18]: 2 (10.0) n (%)
Treatment‐related AE: Feeling hot [10, 18]: 0 n (%)
Treatment‐related AE: Flatulence [10, 18]: 2 (10.0) n (%)
Treatment‐related AE: Flushing [10, 18]: 3 (15.0) n (%)
Treatment‐related AE: Headache [10, 18]: 3 (15.0) n (%)
Treatment‐related AE: Injection site erythema [10, 18]: 5 (25.0) n (%)
Treatment‐related AE: Injection site pain [10, 18]: 8 (40.0) n (%)
Treatment‐related AE: Injection site pruritus [10, 18]: 3 (15.0) n (%)
Treatment‐related AE: Injection site reaction [10, 18]: 20 (100.0) n (%)
Treatment‐related AE: Injection site swelling [10, 18]: 2 (10.0) n (%)
Treatment‐related AE: Libido increased [10, 18]: 2 (10.0) n (%)
Treatment‐related AE: Nausea [10, 18]: 3 (15.0) n (%)
Treatment‐related AE: Pigmentation disorder [10, 18]: 2 (10.0) n (%)
Treatment‐related AE: Skin hyperpigmentation [10, 18]: 3 (15.0) n (%)
